Results on four substances are retold here after PMC4475676 (Biochemistry, 2015).

Data set [1] relates to peptide substrate. In words: ZZ-exchange NMR catalytic efficiency. It is filed as biochemical. A digest of the protocol:
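ZZ-exchange NMR used 1 mM 15N-labeled peptide with unlabeled enzyme, 20 μM at 0–20 °C or 1 μM at 30–45 °C. kex_eff came from time-dependent cross-peak build-up, with fit errors from a single experiment. Catalytic-Arg mutants used 100 μM protein at 30 °C with a 0.768 s mixing time. For these, the cis-peak to cross-peak intensity ratio stood in for turnover.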

The test system of another data set is CypA. The settings on record: cited from earlier work.
The subject of a further data set is GeoCyp. The settings on record: cited from earlier work.
For data set [2] the following is noted: denatures entirely; cited from earlier work.
In data set [3] the test system is peptide substrate. In words: NMR titration binding affinity. In outline: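 500 μM 15N-labeled wild-type or mutant protein titrated with 0, 0.1, 0.2, 0.5, 1 and 2 mM peptide. 15N HSQC recorded at 900 MHz. Shift changes of perturbed peaks were fit individually to a quadratic single-site binding equation. Peaks fitting with r² > 0.99 (fast exchange) were then fit globally for one KD per protein. Protein and peptide were in 50 mM Na2HPO4, 1 mM DTT, 1 mM EDTA, pH 6.5.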

Regarding “CypA^R55A: CypA with mutation of the catalytic arginine Arg 55 to alanine”, the “catalysis after mutation of catalytic arginine” value with peptide substrate [1] (100 μM protein, 1 mM peptide, 30 °C) is listed as “nearly, but not entirely, ablates catalysis”.
Regarding GSFGPDLRAGD [peptide substrate], the “isomerization of G-P peptide bond by CypA” value in the data set with CypA is on record as “readily isomerized”. Moreover, the “isomerization of G-P peptide bond by GeoCyp” value in the data set with GeoCyp is given as “readily isomerized”.
Take “CypA^WT: prototypical human cyclophilin A, mesophilic peptidyl-prolyl isomerase”: the “Tm / denaturation temperature” value in data set [2] was 51 °C. Besides, in the data set on peptide substrate [3], the “temperature dependence of binding affinity for the peptide” value is “highly temperature-dependent”. In addition, the “turnover at 45 °C compared between CypA and GeoCyp” value with peptide substrate [1] (45 °C, 1 μM protein, 1 mM peptide) was “comparable rate”.
“CypA^A103R: CypA swap mutant, Ala 103 to Arg”: the “effect of swap mutation on peptide binding” value in the data set with peptide substrate [3] (relative to wild type, NMR titration) is reported as “strengthened”. Also, in the data set on peptide substrate [1] (relative to wild type, ZZ-exchange, 20 μM protein), the “effect of swap mutation on catalytic efficiency” value is recorded as “less”.
